From article PMC7047575 (The AAPS journal, 2018)
Where a name gives a salt, the structure may show the parent alone.

Key:
locomotor activity = assay: Locomotor sensitization to repeated METH administration; format: in vivo, rat
Method in brief: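 Rats randomly assigned to METH or saline groups. Day 0: 60 min chamber habituation without injection. Distance traveled on Days 1 and 10 compared with saline controls and with Day 1.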

[1] = cited from earlier work
[2] = test system: cells co-expressing VMAT2 and DAT; settings: dissociated cells co-expressing VMAT2 and DAT; cited from earlier work
nAChRs = settings: cited from earlier work
VMAT2 = VMAT2 (Rattus norvegicus, UniProt Q01827); assay: Vesicular [3H]DA uptake, rat striatal synaptic vesicles; format: biochemical
DAT = DAT (Rattus norvegicus, UniProt P23977); assay: Synaptosomal [3H]DA uptake, rat striatal synaptosomes; format: biochemical
SERT = SERT (Rattus norvegicus, UniProt P31652); assay: Synaptosomal [3H]5-HT uptake, rat striatal synaptosomes; format: biochemical
α4β2 nAChRs = α4β2 nAChRs (Rattus norvegicus, UniProt P09483+P12390); assay: [3H]NIC binding to rat brain membranes; settings: 0.1 nM - 0.1 mM
α7 nAChRs = α7 nAChRs (Rattus norvegicus, UniProt Q05941); assay: [3H]MLA binding to rat brain membranes; settings: 0.1 nM - 0.1 mM
Method in brief: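 Membranes from rat whole brain minus cortex and cerebellum, washed by repeated 31,000 g spins, with a 10 min 37°C incubation. Binding used 100–140 μg protein, test compound at 7–9 concentrations (0.1 nM–0.1 mM), and [3H]MLA added at 3 nM, in HEPES saline buffer pH 7.5, for 60 min at room temperature. Nonspecific binding was defined with 10 μM nicotine. Read-out by PEI-GF/B filtration and scintillation; n=3.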

hERG channels = hERG channels (Homo sapiens, UniProt Q12809); assay: [3H]Dofetilide binding to hERG channels on HEK-293 cell membranes
[3] = test system: METH-sensitized locomotor activity; assay: METH-induced hyperactivity in METH-sensitized rats, GZ-11610 s.c.; format: in vivo, rat; settings: 1-30 mg/kg, 15 min before METH 1 mg/kg s.c., vs vehicle
[4] = test system: METH-sensitized locomotor activity; assay: METH-induced hyperactivity in METH-sensitized rats, GZ-11610 oral; format: in vivo, rat; settings: 5.6-300 mg/kg

VMAT2, sequence (Q01827 whole entry): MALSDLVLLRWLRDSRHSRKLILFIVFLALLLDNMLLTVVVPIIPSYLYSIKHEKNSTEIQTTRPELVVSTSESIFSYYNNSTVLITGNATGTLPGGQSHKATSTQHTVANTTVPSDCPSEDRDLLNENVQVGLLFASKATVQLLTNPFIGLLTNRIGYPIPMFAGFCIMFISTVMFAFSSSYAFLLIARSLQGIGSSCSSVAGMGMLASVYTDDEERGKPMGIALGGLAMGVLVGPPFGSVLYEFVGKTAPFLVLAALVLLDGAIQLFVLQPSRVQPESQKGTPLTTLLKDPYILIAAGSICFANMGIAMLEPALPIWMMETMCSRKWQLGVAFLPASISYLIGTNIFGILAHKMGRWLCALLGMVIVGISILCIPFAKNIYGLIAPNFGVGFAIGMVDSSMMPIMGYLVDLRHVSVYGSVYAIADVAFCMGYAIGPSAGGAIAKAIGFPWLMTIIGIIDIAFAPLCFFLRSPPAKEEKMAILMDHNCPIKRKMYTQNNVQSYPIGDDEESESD
hERG channels, sequence (Q12809 whole entry): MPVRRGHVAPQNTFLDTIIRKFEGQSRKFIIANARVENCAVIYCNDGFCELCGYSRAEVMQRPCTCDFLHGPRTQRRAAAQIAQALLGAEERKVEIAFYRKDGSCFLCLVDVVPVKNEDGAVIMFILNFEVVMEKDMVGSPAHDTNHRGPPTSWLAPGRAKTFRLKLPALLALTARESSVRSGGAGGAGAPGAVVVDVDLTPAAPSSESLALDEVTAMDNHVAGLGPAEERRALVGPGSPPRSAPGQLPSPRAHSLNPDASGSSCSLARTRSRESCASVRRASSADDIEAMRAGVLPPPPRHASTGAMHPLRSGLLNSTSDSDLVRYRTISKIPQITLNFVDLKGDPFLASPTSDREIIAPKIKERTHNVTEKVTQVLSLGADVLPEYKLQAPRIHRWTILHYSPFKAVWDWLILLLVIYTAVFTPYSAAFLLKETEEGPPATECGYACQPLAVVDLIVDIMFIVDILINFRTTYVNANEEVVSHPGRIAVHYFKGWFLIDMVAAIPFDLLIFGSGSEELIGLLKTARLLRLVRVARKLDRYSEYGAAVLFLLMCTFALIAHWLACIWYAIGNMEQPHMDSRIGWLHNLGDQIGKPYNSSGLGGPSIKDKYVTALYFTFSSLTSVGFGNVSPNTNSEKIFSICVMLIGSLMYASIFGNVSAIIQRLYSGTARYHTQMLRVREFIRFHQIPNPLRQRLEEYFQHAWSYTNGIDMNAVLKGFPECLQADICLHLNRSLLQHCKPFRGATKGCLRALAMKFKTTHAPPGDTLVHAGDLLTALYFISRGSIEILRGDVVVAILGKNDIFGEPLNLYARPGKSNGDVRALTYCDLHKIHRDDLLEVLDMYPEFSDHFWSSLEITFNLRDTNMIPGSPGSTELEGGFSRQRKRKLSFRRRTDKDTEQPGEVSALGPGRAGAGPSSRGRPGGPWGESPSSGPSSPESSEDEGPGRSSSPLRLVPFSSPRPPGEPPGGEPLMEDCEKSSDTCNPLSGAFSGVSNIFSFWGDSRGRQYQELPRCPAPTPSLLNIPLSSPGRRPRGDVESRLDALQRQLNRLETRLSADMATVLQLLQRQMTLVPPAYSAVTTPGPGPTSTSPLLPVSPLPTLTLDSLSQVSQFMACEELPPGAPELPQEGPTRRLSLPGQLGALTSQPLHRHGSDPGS
SERT, sequence (P31652 whole entry): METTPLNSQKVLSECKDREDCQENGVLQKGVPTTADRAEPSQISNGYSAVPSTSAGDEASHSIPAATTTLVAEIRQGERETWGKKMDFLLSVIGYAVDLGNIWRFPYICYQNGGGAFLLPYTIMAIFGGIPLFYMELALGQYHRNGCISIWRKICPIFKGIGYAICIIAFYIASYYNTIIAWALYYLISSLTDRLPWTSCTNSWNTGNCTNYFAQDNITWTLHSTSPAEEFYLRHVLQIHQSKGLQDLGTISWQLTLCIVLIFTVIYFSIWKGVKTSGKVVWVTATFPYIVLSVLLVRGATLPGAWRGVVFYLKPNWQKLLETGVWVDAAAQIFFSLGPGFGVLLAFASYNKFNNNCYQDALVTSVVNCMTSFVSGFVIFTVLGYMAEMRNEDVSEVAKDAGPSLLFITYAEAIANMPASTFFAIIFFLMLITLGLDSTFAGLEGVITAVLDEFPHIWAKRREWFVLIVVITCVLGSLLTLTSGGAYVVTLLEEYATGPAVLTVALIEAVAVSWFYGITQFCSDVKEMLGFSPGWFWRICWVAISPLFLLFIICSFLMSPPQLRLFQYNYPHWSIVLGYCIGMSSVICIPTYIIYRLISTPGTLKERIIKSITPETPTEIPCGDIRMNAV
DAT, sequence (P23977 whole entry): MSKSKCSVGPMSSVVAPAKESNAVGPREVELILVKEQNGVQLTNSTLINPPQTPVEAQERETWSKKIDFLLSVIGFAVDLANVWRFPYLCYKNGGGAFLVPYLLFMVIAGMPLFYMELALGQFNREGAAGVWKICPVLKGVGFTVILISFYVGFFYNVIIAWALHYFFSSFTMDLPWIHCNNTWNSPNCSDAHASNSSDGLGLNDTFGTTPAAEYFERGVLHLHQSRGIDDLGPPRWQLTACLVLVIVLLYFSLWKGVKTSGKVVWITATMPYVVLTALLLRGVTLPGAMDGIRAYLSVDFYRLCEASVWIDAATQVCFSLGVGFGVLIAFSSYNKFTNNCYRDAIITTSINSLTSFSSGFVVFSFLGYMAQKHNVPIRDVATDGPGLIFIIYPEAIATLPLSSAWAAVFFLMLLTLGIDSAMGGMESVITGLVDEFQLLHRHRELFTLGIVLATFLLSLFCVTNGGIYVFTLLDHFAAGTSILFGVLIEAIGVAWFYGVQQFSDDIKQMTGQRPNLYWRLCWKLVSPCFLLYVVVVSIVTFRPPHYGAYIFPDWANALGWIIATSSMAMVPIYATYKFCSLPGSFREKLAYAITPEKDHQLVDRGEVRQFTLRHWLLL
α7 nAChRs, sequence (Q05941 23-502): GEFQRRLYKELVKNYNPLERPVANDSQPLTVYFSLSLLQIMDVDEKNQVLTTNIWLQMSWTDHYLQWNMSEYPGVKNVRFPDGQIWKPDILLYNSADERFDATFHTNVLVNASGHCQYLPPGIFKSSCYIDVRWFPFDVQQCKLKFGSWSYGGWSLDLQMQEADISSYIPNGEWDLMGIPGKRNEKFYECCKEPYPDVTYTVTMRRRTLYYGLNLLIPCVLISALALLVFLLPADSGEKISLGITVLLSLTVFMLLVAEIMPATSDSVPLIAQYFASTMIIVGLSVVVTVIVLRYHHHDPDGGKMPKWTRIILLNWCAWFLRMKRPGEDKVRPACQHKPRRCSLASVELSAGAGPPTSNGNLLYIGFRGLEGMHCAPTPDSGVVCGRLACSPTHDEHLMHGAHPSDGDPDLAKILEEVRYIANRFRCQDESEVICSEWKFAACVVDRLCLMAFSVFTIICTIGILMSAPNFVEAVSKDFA
α4β2 nAChRs, sequence (P09483 31-630): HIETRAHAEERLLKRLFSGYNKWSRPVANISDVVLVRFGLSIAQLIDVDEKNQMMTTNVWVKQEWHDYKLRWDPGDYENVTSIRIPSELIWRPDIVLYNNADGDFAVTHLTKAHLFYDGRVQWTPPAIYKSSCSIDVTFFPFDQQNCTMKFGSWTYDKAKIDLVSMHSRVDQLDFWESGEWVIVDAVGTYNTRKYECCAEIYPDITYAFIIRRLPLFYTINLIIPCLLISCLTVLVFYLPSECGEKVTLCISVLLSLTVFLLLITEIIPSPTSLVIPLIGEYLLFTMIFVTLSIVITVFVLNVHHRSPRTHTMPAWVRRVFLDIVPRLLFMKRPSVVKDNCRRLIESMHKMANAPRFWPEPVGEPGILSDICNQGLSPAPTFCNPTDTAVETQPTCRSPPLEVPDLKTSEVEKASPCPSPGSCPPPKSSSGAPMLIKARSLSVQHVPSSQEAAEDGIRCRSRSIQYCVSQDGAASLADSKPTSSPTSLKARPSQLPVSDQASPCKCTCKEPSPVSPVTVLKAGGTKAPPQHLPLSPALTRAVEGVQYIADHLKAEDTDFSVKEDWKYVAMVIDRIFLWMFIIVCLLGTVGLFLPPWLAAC
α4β2 nAChRs, sequence (P12390 25-500): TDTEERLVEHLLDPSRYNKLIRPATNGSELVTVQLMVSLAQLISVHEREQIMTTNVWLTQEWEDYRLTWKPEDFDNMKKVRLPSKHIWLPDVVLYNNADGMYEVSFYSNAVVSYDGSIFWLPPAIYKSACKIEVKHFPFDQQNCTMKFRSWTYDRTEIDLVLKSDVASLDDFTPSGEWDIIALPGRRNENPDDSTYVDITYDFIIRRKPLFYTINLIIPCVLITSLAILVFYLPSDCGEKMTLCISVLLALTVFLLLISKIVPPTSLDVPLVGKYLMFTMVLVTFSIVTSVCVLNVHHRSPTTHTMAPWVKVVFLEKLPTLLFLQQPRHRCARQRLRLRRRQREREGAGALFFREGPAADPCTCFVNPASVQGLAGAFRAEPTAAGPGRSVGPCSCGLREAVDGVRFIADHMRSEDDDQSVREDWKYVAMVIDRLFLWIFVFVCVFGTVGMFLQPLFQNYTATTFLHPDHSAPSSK

For `CN[C@@H](C)Cc1ccccc1` [METH, (+)-Methamphetamine hydrochloride], the “distance traveled compared to saline, Day 10” value (locomotor activity; METH 1 mg/kg s.c. once daily for 10 days) is listed as “increased distance traveled (p < 0.05)”, the “distance traveled compared to saline, Day 1” value (locomotor activity; acute METH 1 mg/kg s.c.) is listed as “increased (p < 0.05) distance traveled” and the LogP [1] is listed as 2.10.

In the case of `CN1[C@@H](CC(=O)c2ccccc2)CCC[C@H]1C[C@H](O)c1ccccc1` [lobeline], the “reduction of METH-evoked DA efflux” value [2] is listed as 60%.

In the case of `COc1cc2c(cc1OC)[C@H]1C[C@@H](O)[C@H](CC(C)C)CN1CC2` [dihydrotetrabenazene], the “reduction of METH-evoked DA efflux” value [2] is given as 60%.

For `COc1ccc(CCC2CCCC(CCc3ccc(OC)cc3)N2C[C@@H](O)CO)cc1.Cl` (stereo in doubt) [GZ-793A, R-N-(1,2-dihydroxypropyl)-2,6-cis-di-(4-methoxyphenethyl)piperidine hydrochloride], the “selectivity for VMAT2 over nAChRs” value (nAChRs) is given as greater than 1000 fold.

For `COc1ccc(CCCN[C@H](C)Cc2ccccc2)cc1` [GZ-11610, R-3-(4-methoxyphenyl)-N-(1-phenylpropan-2-yl)propan-1-amine], the “maximal inhibition (Imax) of [3H]DA uptake at VMAT2” value (VMAT2; 0.1 nM - 0.1 mM) was greater than 95%, the Ki (VMAT2; read-out: Ki, inhibition of [3H]DA uptake at VMAT2, rat striatal synaptic vesicles) was 8.7 nM and the Ki (DAT) was 2510 nM. For the same compound, the “Imax of [3H]DA uptake at DAT” value (DAT; 0.1 nM - 0.1 mM) was greater than 95%, the “Imax of [3H]5-HT uptake at SERT” value (SERT) was greater than 95% and the Ki (SERT) was 5.55 µM. The “Imax, inhibition of [3H]NIC binding” value (α4β2 nAChRs) was less than 20%, the “Imax, inhibition of [3H]MLA binding” value (α7 nAChRs) was less than 20% and the Ki (hERG channels) was 9.5 µM. For the same compound, the “Imax of [3H]dofetilide binding to hERG channels” value (hERG channels; HEK-293 cell membranes, 0.1 nM - 0.1 mM) was greater than 80%, the “effect on distance traveled after METH in the METH-sensitized group” value [3] was “dose-dependently reduced the distance traveled” and the “effect on distance traveled after METH in the METH-sensitized group” value ([4]; 15 min before METH 1 mg/kg s.c., vs vehicle) was “reduced the distance traveled”. The “effect on locomotor activity in the saline group” value ([4]; one-way ANOVA) was “no significant GZ-11610 effects on locomotor activity”.
